Test system: MS2 coat protein
Test: apparent Kd, MS2 coat protein; higher = weaker binding; RNA-MaP array; FMN 200 µM where present
Method in brief: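 Two titrations, one without ligand and one with constant ligand, were run with SNAP-549-labelled MS2 coat protein from 0.7 or 1.5 nM, doubling to 3 µM. The targets were designs transcribed by stalled E. coli RNA polymerase on Illumina sequencing-chip clusters, in 100 mM Tris-HCl pH 7.5, 80 mM KCl, 4 mM MgCl2, BSA, DTT, yeast tRNA and Tween-20. The apparent Kd is the median of filtered per-cluster binding-curve fits, with green signal normalised to red-channel RNA signal and control-cluster median Fmax.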

[1] = designed as: OFF switch for flavin mononucleotide, no ligand
[2] = ligand present: flavin mononucleotide, designed as: OFF switch for flavin mononucleotide
[3] = designed as: ON switch for flavin mononucleotide, no ligand
[4] = ligand present: flavin mononucleotide, designed as: ON switch for flavin mononucleotide

| Sequence | apparent Kd [1] [nM] | apparent Kd [2] [nM] | apparent Kd [3] [nM] | apparent Kd [4] [nM] |
| --- | --- | --- | --- | --- |
| CUUUCGUUAGCAGGAUAUGGACAGGCCUGUCCGUCUUGAGUCAGUAACAUGAGGAUCACCCAUGUCCAGAAGGGCUCGAAGGGA | 17.7 | 32.4 | – | – |
| CUUUCUUGCAAGGAUAUGCAAUUUAUUAUUUAUGCAGAAGGUGCUACAUGAGGAUCACCCAUGUUUCUGGGUUU | 146 | 208 | – | – |
| CUUUUGUGAGGAUAUCAGUAGUAAAAAAAUAUAAUUACUACUGAGAAGGCACAUGAGGAUCACCCAUGUUCCUC | 36.8 | 267 | – | – |
| CUUUUGUGAGGAUAUCAGUAGUAAAUAAAUAAAAUAACUACUGAGAAGGCACAUGAGGAUCACCCAUGUUCCUC | 35.8 | 223 | – | – |
| CUUUUGUGAGGAUAUCAGUAGUAUAAAAAUAAAAUUACUACUGAGAAGGCACAUGAGGAUCACCCAUGUUCCUC | 39 | 226 | – | – |
| CUUUUGUGAGGAUAUUAGUAGUAAAUAAAUAAAAUUACUAUUGAGAAGGCACAUGAGGAUCACCCAUGUUCCUC | 31.4 | 182 | – | – |
| CUUUUGUGAGGAUAUUAGUAGUAAAUAAAUAAAAUUAUUACUGAGAAGGCACAUGAGGAUCACCCAUGUUCCUC | 32.5 | 405 | – | – |
| CUUUUGUGAGGAUAUUCGUAGUAGGGUCAUGGCAUUAUUAUGGAGAAGGCACAUGAGGAUCACCCAUGUACCUU | 19.7 | 27.5 | – | – |
| GAAAACGCAGAGGAUAUUUCAGAUCAAAGCUGCAAAGAAGGCUGCACAUGAGGAUCACCCAUGUGGUCUUUAAA | 19.3 | 202 | – | – |
| GAACAGGGAGGAUAUACAGAUCCUCGUGCCUGCGGACCAAGACAUGAGGAUCACCCAUGUAGAAGGCCCGAAAA | 15.3 | 10.5 | – | – |
| GAAGGCUGGUAGAAGGAUCCUCACAUGAGGAUCACCCAUGUAACAGCGGAUAGGAUAUACCGUCUUUCACGUUGGUCUCCCUAA | – | – | 370 | 25.3 |
| GAAUUAUUGAUCCAAUUUUACAACAUGAGGAUCACCCAUGUGCAGGAUAUCGUGUGUUUUAUAUUCGAGAAGGGCAAGAACUUU | 141 | 300 | – | – |
| GAAUUCGCAUGAGGAUAUGCACUCAUUUCAUGUGCAGAAGGUAUAUCAUUAGACAUGAGGAUCACCCAUGUAUUGGUCAUUAAA | – | – | 15.8 | 13.9 |
| GACAAUCUAUCUGAGGAUAUCAUGAAAAAAACAUGAGGAUCACCCAUGUGCAGGAAAACUGCAUAUGAGAAGGCAGAUAGAUUGA | – | – | 708 | 28.7 |
| GACACCGUGUAGAAGGACCAGUGCGCUACUAUGGUAGGAUAUACAUGAGGAUCACCCAUGUGACGGCUUUCGGUGGGAGCAGUG | 10.9 | 19.8 | – | – |
| GACACUAUGUUUGUCAGAUAGAGAGAGGAUAUGGCUCAUGAGACAUGAGGAUCACCCAUGUAUAAUCAGAAGGCUCGAGUACGA | – | – | 11.5 | 9.17 |
| GACAUGAGGAUCACCCAUGUACAGAUAGAGGAACUCUAAUUGAGAAGGGACUUGAAACAAUCAUGUCAGGAUAUCAGUGGCGAC | – | – | 86.7 | 41 |
| GACAUUGACAAGAAGGCAAACAUGAGGAUCACCCAUGUUCUGCAUGUAUAUUGAGGAUAUUGCCAAUGCAUGUGGAUCACCCAA | 6.63 | 10.8 | – | – |
| GACAUUGACAAGAAGGCAAACAUGAGGAUCACCCAUGUUCUGCAUGUAUAUUGAGGAUAUUGCCAAUGUAUGUGGAUCACCCAA | 6.25 | 15.2 | – | – |

| Sequence | apparent Kd [1] [nM] | apparent Kd [2] [nM] | apparent Kd [3] [nM] | apparent Kd [4] [nM] |
| --- | --- | --- | --- | --- |
| GACGGAUGUAUAGGAUAUGCUGAGGAAUACUCAGCAGAAGGAUACAUGAGGAUCACCCAUGUAAUAAUAAUAAUAAUAACCGUC | 12.4 | 27.5 | – | – |
| GACGGUGAUGUAGGAUAUACGCUGGAAUACAGCGUAGAAGGACAUGAGGAUCACCCAUGUAAAGUGUCUCUAAAUAACACCGUC | 21.5 | 47.2 | – | – |
| GACUAGGCAGGAUAUACAUGAGGAUCACCCAUGUGUCUGCGUUAAGCACGUGAAGACGGUAGAAGGGCCUUCAC | 11.6 | 13.5 | – | – |
| GACUAGUAAGGAUAUCAAGUUCUCCACAUGAGGAUCACCCAUGUCGAUAACCUCUGACAAUGAGAAGGUGCUGACU | 35.1 | 31.9 | – | – |
| GACUCUAAGUUUGUCACUUAGAGAGAGGAUAUGGAAAACUUGACAUGAGGAUCACCCAUGUAUAAUCAGAAGGCUCGAGUACGA | – | – | 9.95 | 8.98 |
| GACUGCUGAGGAUAUACAUGAGGAUCACCCAUGUGCUUCAGCUACGAGAGUAGCAUUGGUAGAAGGUAGUAGUC | 12.1 | 22.1 | – | – |
| GACUGCUGAGGAUAUACAUGAGGAUCACCCAUGUGCUUCAGUAUCGAAAGAUACAUUGGUAGAAGGUAGUAGUC | 11.8 | 20.8 | – | – |
| GACUUGGCUACAUGAGGAUCACCCAUGUUUGACUGGAUCGAUCAGGAUAUAGUGAUUUGCAACAAUUAGAAGGGAUAUUUACGG | – | – | 49.8 | 51.6 |
| GACUUGUUAGGAUAUCUUACAUUUGCAUCAUAGUAACCUUUGGAGAAGGGACAUGAGGAUCACCCAUGUUUGGA | 40.1 | 36.6 | – | – |
| GACUUGUUAGGAUAUCUUACAUUUGCAUCAUAGUAACCUUUGGAGAAGGGACAUGAGGAUCACCCAUGUUUGGU | 62.3 | 53.5 | – | – |
| GACUUGUUAGGAUAUCUUACAUUUGCAUCAUAGUUACCAUUGGAGAAGGGACAUGAGGAUCACCCAUGUUUGGU | 40 | 39.8 | – | – |
| GACUUUUCUGAGGAUAUUGCAUCACCCGAUCUAUAAGAAGGCAGAACAUGAGGAUCACCCAUGUGGGUUUCUAG | 24.7 | 33.6 | – | – |
| GAGAAUACACUCGUCUCCGCUCAACCAGAAGGGCAUGAUAAUAUUACAUGAGGAUCACCCAUGUUGCAGGAUAUGGUGAGCCUC | – | – | 141 | 58.9 |
| GAGAUGUGAGGAUAUCUAGACCGCGGAAGAGCCGCAGUCCGAGAGAAGGCACAUGAGGAUCACCCAUGUGAUGA | 33.4 | 61.2 | – | – |
| GAGCGAAAGCUCAAUGUCGAUAGCAGAAGGACAUGUAAAAUCAUGAAAACAUGAGGAUCACCCAUGUAGGAUAUGCUAUCGACU | 23 | 371 | – | – |
| GAGCGAAAGCUCAAUGUCGAUAGCAGAAGGAUAUGAAAACAUGAAAUAACAUGAGGAUCACCCAUGUAGGAUAUGCUAUCGACU | 7.41 | 14 | – | – |
| GAGCGGAUGUCAGGAUAUCGCCGCGUGAAAAGGCGAGAAGGGACAUGAGGAUCACCCAUGUACUCAUAGGGCCAGCUUGGGCUA | 9.71 | 29.1 | – | – |
| GAGCGGGAAACAUGAGGAUCACCCAUGUAAUAAGUCCUCAAGUAGGAUAUGCACACGAGAAGUGUGCAGAAGGGCUACCCGGUC | 20.9 | 28.8 | – | – |
| GAGCGGGAAACAUGAGGAUCACCCAUGUGAUGUAUCCUCACGUAGGAUAUGCACACGAGAAGUGUGCAGAAGGGCGACCCGGUC | 1100 | 1260 | – | – |

| Sequence | apparent Kd [1] [nM] | apparent Kd [2] [nM] | apparent Kd [3] [nM] | apparent Kd [4] [nM] |
| --- | --- | --- | --- | --- |
| GAGCUAUGAGGAUAUGCAUAUAUGCGGUUUCGUGUGGUACUACAUGAGGAUCACCCAUGUAGAAGGCGUGGCAG | 16 | 17.5 | – | – |
| GAGCUAUGAGGAUAUGCAUAUAUGCGGUUUCGUGUGGUACUACAUGAGGAUCACCCAUGUAGAAGGCGUGGCUG | 17.2 | 17 | – | – |
| GAGGAGGUAGGAUAUACGAUAAUAUAGGGUAGAUAUAUAACACAUGAGGAUCACCCAUGUAGAAGGACCAGGAG | 34.4 | 62.4 | – | – |
| GAGGCCAAAACAUGAGGAUCACCCAUGUGAGUGGUCCGAAUAUAGGAUAUCCACACGAGAAGUGUGGAGAAGGAUAAUGGCGUC | 321 | 547 | – | – |
| GAGGCCCAGGAAGGUAGAAUGAGCAGAAGGCAACGAAGCGUGAUCGACAUGAGGAUCACCCAUGUUGAGGAUAUGCGCCUCCAC | 63.1 | 178 | – | – |
| GAGGUAUAAGGAUAUACAUAGAUACAGACACAUGUUCAAGUACAUGAGGAUCACCCAUGUAGAAGGUAUAUAUC | 33.6 | 30.6 | – | – |
| GAGUGACAUGAGGAUCACCCAUGUGAGGAUAUCGGACGGACCAAGUUAACAUCCGCCGCGAGAAGGCACAUCGG | 114 | 31.1 | – | – |
| GAGUGGAAGGCCGCUACAUGAGGAUCACCCAUGUGCUAAGCACAGGAUAUCGCGCUAGCCCGGCGCGAGAAGGGUGACGGCCUG | – | – | 674 | 339 |
| GAGUUUACGUUUGUCACUUAGCGAGAGGAUAUGGAAAACAAGACAUGAGGAUCACCCAUGUACUAUCAGAAGGCUCGAGUACGA | – | – | 7.26 | 5.59 |
| GAUAGAGAGCAGGAUAUCUUAGAAAUGUAUUAUAGAGAAGGGCUCACAUGAGGAUCACCCAUGUGGUCCUAGAU | 16.4 | 108 | – | – |
| GAUAUAGAGCAGGAUAUCUUAGAUAUGUAAUAAAGAGAAGGGCUCACAUGAGGAUCACCCAUGUGGUCCUAGAU | 18.5 | 113 | – | – |
| GAUCAGCUUGUGAGGAUAUCCGGGCUUAAAGGCUAGGAGAAGGUACAUGAGGAUCACCCAUGUAGAGUCCUGGG | 73.8 | 111 | – | – |
| GAUCCUUCUGUUAGGAUAUGCUACGGGCUUCCGCUGCAGAAGGAACAUGAGGAUCACCCAUGUCAAAUAAAAUC | 20.1 | 80.2 | – | – |
| GAUCCUUCUGUUAGGAUAUGCUUUGGGCUUCCGCAGCAGAAGGAACAUGAGGAUCACCCAUGUCCAAUACCAUC | 42.6 | 41.8 | – | – |
| GAUCGUUUAGAGGAUAUCGUGCUAAACAUUACAUGAGAAGGCUAGACAUGAGGAUCACCCAUGUAUGCUCGUGA | 15.5 | 17.1 | – | – |
| GAUGGAAUAGUCAGGAUAUAAACGUCAGGAUAUGUUUAGAAGGGACAUGAGGAUCACCCAUGUUAAGAUAUGGU | 29.9 | 87.6 | – | – |
| GAUGGACAUGAGGAUCACCCAUGUCAGGAUAUUGUUUGUGGCUAGUUUUGGUUACGGGCGAGAAGGGACUCGUC | 22.6 | 20.7 | – | – |
| GAUUAGUGAGGAUAUAUUUACGAUCCUCAGCUUUAUUCAGGACAUGAGGAUCACCCAUGUAGAAGGCGUUAAUC | 25.8 | 34.6 | – | – |
